Here are results for 7 compounds from ChEMBL document CHEMBL1124306, “New "ofloxacin" type antibacterial agents. Incorporation of the spiro cyclopropyl group at N-1” (J Med Chem, 1988).

In brackets after ≈: the same amount, converted by molar mass.

Common to all, as to assay type: functional
The subject of test [1] is Escherichia coli. Briefly: Inhibition of growth of Escherichia coli H560.
For test [2], the system named is Escherichia coli. As to the kind of experiment: Inhibition of growth of Escherichia coli vogel.
Test [3] deals with Enterobacter cloacae. As to the kind of experiment: Inhibition of growth of Entero. cloacae.
For test [4], the system named is Klebsiella pneumoniae. As to the kind of experiment: Inhibition of growth of Klebsiella pneumonia.
Test [5] relates to Mus musculus. As to the kind of experiment: In vivo protective dose (PD50) in mice against Escherichia coli Vogel when administered perorally. Conditions: po, read-out: PD50.
Test [6] concerns Mus musculus. As to the kind of experiment: In vivo protective dose (PD50) in mice against Escherichia coli Vogel when administered subcutaneously. Conditions: sc, read-out: PD50.
Test [7] deals with Pseudomonas aeruginosa. As to the kind of experiment: Inhibition of growth of Pseudomonas aeruginosa.
For test [8], the system named is Providencia rettgeri. Briefly: Inhibition of growth of Proteus rettgeri.
The test system of test [9] is Staphylococcus aureus. As to the kind of experiment: Inhibition of growth of Staphylococcus aureus (resistant).
In test [10] the test system is Staphylococcus aureus. Briefly: Inhibition of growth of Staphylococcus aureus (sensitive).
In test [11] the test system is Streptococcus pneumoniae. As to the kind of experiment: Inhibition of growth of Streptococcus pneumonia.
For test [12], the system named is Streptococcus pyogenes. Briefly: Inhibition of growth of Streptococcus pyogenes.
In test [13] the test system is Enterococcus faecalis. As to the kind of experiment: Inhibition of growth of Streptococcus faecalis.
Test [14] relates to Escherichia coli. Briefly: Minimum concentration of the drug needed to produce linear DNA at an intensity relative to oxolinic acid(at 10 ug/mL). Conditions: read-out: I50. In short, it runs like this: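 DNA gyrase from Escherichia coli H560, assayed by a previously published procedure. The end point is the lowest drug concentration giving linear DNA at an intensity matching the oxolinic acid reference at 10 μg/mL.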

The term MIC denotes the least concentration at which growth counts as inhibited. Low readings indicate greater potency, high ones weaker potency. For `CCNCC1CCN(c2c(F)cc3c(=O)c(C(=O)O)cn4c3c2OCC4C)C1` (stereo unspecified), the minimum inhibitory concentration (MIC) was found to be 0.05 µg/mL (≈ 0.128 µM) in [1]; 0.1 µg/mL (≈ 0.257 µM) in test [2]; 0.2 µg/mL (≈ 0.514 µM) in test [3]; 0.4 µg/mL (≈ 1.03 µM) in test [4]; 0.8 µg/mL (≈ 2.05 µM) in test [7]; 0.4 µg/mL (≈ 1.03 µM) in test [8]. Further, the MIC worked out at 0.2 µg/mL (≈ 0.514 µM) in [9]; 0.006 µg/mL (≈ 0.0154 µM) in test [10]; 0.025 µg/mL (≈ 0.0642 µM) in [11]; 0.006 µg/mL (≈ 0.0154 µM) in test [12]; 0.05 µg/mL (≈ 0.128 µM) in test [13]. In addition, the ED50 in [5] was above 100 mg/kg; in [6], 11 mg/kg.

With `CC1COc2c(N3CCC(CN(C)C)C3)c(F)cc3c(=O)c(C(=O)O)cn1c23` (stereo unspecified), the MIC was 0.2 µg/mL (≈ 0.514 µM) in test [1]; 0.2 µg/mL (≈ 0.514 µM) in test [2]; 0.4 µg/mL (≈ 1.03 µM) in test [3]; 0.4 µg/mL (≈ 1.03 µM) in test [4]; 3.1 µg/mL (≈ 7.96 µM) in test [7]; 0.8 µg/mL (≈ 2.05 µM) in [8]. The MIC in [9] was 0.2 µg/mL (≈ 0.514 µM); in [10], 0.05 µg/mL (≈ 0.128 µM); in test [11], 0.05 µg/mL (≈ 0.128 µM); in [12], 0.05 µg/mL (≈ 0.128 µM); in test [13], 0.4 µg/mL (≈ 1.03 µM). The IC50 in test [14] came out at 3 µg/mL (≈ 7.7 µM). For the same compound, the ED50 is 6.2 mg/kg in test [5] and 2.6 mg/kg in [6].

For the compound `CN(C)CC1CCN(c2c(F)cc3c(=O)c(C(=O)O)cn4c3c2OCC42CC2)C1` (stereo unspecified), the MIC in test [1] was found to be 0.8 µg/mL (≈ 1.99 µM); in test [2], 0.4 µg/mL (≈ 0.996 µM); in test [3] it was 0.8 µg/mL (≈ 1.99 µM); in test [4], 0.8 µg/mL (≈ 1.99 µM); in test [7] it was 6.3 µg/mL (≈ 15.7 µM); in [8], 3.1 µg/mL (≈ 7.72 µM). Further, the MIC in [9] was found to be 0.8 µg/mL (≈ 1.99 µM); in test [10] it was 0.2 µg/mL (≈ 0.498 µM); in [11], 0.4 µg/mL (≈ 0.996 µM); in test [12], 0.4 µg/mL (≈ 0.996 µM); in test [13], 0.8 µg/mL (≈ 1.99 µM). Also, the IC50 in test [14] was 11.2 µg/mL (≈ 28 µM). The ED50 came to 16 mg/kg in test [5] and 6.3 mg/kg in test [6].

Consider `O=C(O)c1cn2c3c(c(N4CCNCC4)c(F)cc3c1=O)OCC21CC1`, for which the MIC in [1] was 0.4 µg/mL (≈ 1.11 µM); in test [2], 0.8 µg/mL (≈ 2.23 µM); in test [3], 0.4 µg/mL (≈ 1.11 µM); in [4], 0.8 µg/mL (≈ 2.23 µM); in test [7], 0.8 µg/mL (≈ 2.23 µM); in test [8], 1.6 µg/mL (≈ 4.45 µM). The MIC was determined as 6.3 µg/mL (≈ 17.5 µM) in test [9]; 1.6 µg/mL (≈ 4.45 µM) in [10]; 12.5 µg/mL (≈ 34.8 µM) in [11]; 12.5 µg/mL (≈ 34.8 µM) in [12]; 6.3 µg/mL (≈ 17.5 µM) in test [13]. Also, the IC50 in [14] worked out at 11.2 µg/mL (≈ 31.3 µM).

Consider `CCNCC1CCN(c2c(F)cc3c(=O)c(C(=O)O)cn4c3c2OCC42CC2)C1` (stereo unspecified), for which the MIC in [1] was 1.6 µg/mL (≈ 3.99 µM); in test [2], 0.8 µg/mL (≈ 1.99 µM); in test [3], 0.8 µg/mL (≈ 1.99 µM); in [4], 3.1 µg/mL (≈ 7.72 µM); in [7], 6.3 µg/mL (≈ 15.7 µM); in [8], 3.1 µg/mL (≈ 7.72 µM). For the same compound, the MIC in test [9] is 1.6 µg/mL (≈ 3.99 µM); in test [10] it was 0.1 µg/mL (≈ 0.249 µM); in test [11], 0.05 µg/mL (≈ 0.125 µM); in test [12], 0.05 µg/mL (≈ 0.125 µM); in test [13] it was 0.8 µg/mL (≈ 1.99 µM). For the same compound, the IC50 in test [14] amounted to 5.5 µg/mL (≈ 13.7 µM).

`CC1COc2c(N3CCNCC3)c(F)cc3c(=O)c(C(=O)O)cn1c23` (stereo unspecified) [DESMETHYL-OFLOXACIN]: the MIC in [1] is 0.1 µg/mL (≈ 0.288 µM); in [2], 0.2 µg/mL (≈ 0.576 µM); in [3], 0.1 µg/mL (≈ 0.288 µM); in test [4] it was 0.2 µg/mL (≈ 0.576 µM); in [7] it was 1.6 µg/mL (≈ 4.61 µM); in [8], 0.4 µg/mL (≈ 1.15 µM). Moreover, the MIC is 3.1 µg/mL (≈ 8.92 µM) in test [9]; 0.4 µg/mL (≈ 1.15 µM) in [10]; 3.1 µg/mL (≈ 8.92 µM) in [11]; 0.4 µg/mL (≈ 1.15 µM) in [12]; 6.3 µg/mL (≈ 18.1 µM) in test [13]. Also, in test [14], the IC50 stood at 3 µg/mL (≈ 8.64 µM).

With `CC1COc2c(N3CCN(C)CC3)c(F)cc3c(=O)c(C(=O)O)cn1c23` (stereo unspecified) [OFLOXACIN], the MIC in test [1] came out at 0.05 µg/mL (≈ 0.138 µM); in test [2] it was 0.1 µg/mL (≈ 0.277 µM); in test [3], 0.1 µg/mL (≈ 0.277 µM); in [4], 0.1 µg/mL (≈ 0.277 µM); in [7], 0.4 µg/mL (≈ 1.11 µM); in [8], 0.2 µg/mL (≈ 0.553 µM). Moreover, the MIC is 0.4 µg/mL (≈ 1.11 µM) in test [9]; 0.1 µg/mL (≈ 0.277 µM) in test [10]; 0.8 µg/mL (≈ 2.21 µM) in [11]; 0.8 µg/mL (≈ 2.21 µM) in test [12]; 0.8 µg/mL (≈ 2.21 µM) in test [13]. The IC50 in test [14] is 2.25 µg/mL (≈ 6.23 µM). The ED50 in test [5] worked out at 2 mg/kg; in test [6] it was 0.8 mg/kg.
